Compound activity: PubChem, several laboratories
Beta apoptosis: beta cell apoptosis inhibition; INS-1E cytokine-induced death, ATP luminescence, 48 h; percent of positive-control rescue, neutral wells zero; protection from apoptosis, % (test concentration not listed); 0.8% of 300,000 active; AID 435005;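 active means Every replicate reaches about 75%, or at least half do and their mean reaches it too, limit read from the data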;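 further: 0% = cytokine-treated negative control wells and 100% = positive control rescue; higher means more ATP so stronger rescue from cytokine killing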
CSC inhib: cancer stem cell inhibition; cancer stem cell-like cells viability, luminescence; AID 2717; 1.1% of 300,000 active; inhibition, % at 7.5 µM; in the data active means inhibition above about 75%; tested in HMLE shEcad cells
SKKanGAS inh: blocks kanamycin growth of S. pyogenes SKKanGAS strain; BacTiter-Glo, 6 h; inhibition, % at 7.5 µM; 1.3% of 300,000 active; AID 1662;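 active means mean replicate score, as percent of positive control median, at least 50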;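 further: strain carries kanamycin resistance gene driven by streptokinase promoter and grows in 40 µg/ml kanamycin; loss of luminescence reflects streptokinase promoter inhibition or plain growth inhibition; 0% = median of DMSO wells and 100% = positive control at its reference dose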
T cruzi repl: blocks replication of Trypanosoma cruzi; 1.4% of 300,000 active; inhibition, % (test concentration not listed); T. cruzi beta-gal in NIH3T3, luminescence, 90 h;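 active means mean inhibition across valid replicates above about 55%, limit read from the data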;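 further: signal also drops with host cell toxicity which is not excluded here; 0% = plate median of DMSO wells and 100% = zero luminescence signal; higher percent means less beta-gal luminescence so fewer parasites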
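System: mouse NIH/3T3 fibroblasts infected with β-gal-expressing T. cruzi Tulahuen C4 / Input: NIH/3T3 cells, 5,000 per well / Buffer or medium: Low-serum DMEM with 2% FBS / Probe or stimulus: 5000 reporter trypomastigotes per well / Schedule: ≥90 h infection period, 3 h prior cell attachment / Measured by: GalScreen luminescence, 60 min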
Mdm2 MdmX PPI: inhibitors of human Mdm2/MdmX interaction; O15151+Q00987; SaOS-2 split-luciferase Mdm2/MdmX complementation, luminescence; inhibition, % at 8 µM; 3% of 330,000 active;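 active means inhibition of at least 50% at 8 µM in the primary screen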
Target sequence (O15151 whole entry, looked up): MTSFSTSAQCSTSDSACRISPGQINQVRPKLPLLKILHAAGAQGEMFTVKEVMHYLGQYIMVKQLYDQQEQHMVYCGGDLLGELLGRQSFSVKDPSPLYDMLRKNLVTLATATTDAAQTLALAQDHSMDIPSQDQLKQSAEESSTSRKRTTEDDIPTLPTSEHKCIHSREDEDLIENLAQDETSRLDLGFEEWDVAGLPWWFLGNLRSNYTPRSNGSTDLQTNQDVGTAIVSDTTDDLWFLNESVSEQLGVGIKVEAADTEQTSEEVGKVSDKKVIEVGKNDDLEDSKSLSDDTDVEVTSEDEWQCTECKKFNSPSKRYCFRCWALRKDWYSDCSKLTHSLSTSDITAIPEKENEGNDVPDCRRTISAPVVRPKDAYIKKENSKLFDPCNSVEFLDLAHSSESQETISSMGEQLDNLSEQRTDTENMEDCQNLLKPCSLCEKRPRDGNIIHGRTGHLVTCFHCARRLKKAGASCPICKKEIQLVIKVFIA
Target sequence (Q00987 whole entry, looked up): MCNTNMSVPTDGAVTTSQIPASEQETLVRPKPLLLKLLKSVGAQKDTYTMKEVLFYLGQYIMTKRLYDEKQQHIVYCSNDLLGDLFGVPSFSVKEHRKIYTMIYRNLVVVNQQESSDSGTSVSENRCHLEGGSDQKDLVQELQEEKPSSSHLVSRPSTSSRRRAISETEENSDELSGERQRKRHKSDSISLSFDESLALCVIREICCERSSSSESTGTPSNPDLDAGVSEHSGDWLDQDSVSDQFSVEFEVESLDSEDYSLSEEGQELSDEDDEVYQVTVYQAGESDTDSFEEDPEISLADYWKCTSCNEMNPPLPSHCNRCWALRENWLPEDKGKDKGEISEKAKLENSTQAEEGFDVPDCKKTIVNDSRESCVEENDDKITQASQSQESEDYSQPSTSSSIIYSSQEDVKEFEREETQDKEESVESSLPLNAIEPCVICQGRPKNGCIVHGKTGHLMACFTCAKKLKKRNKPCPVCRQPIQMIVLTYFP
Lmaj promast: Leishmania major promastigote growth inhibition. Leishmania major promastigotes, resazurin fluorescence viability. inhibition, % at 10 µM. 9% of 200,000 active. AID 1063; in the data active means inhibition above about 50%;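 further: promastigotes grown with compound for 44 hours at 28 °C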
Lmaj promast 1uM: blocks Leishmania major promastigote growth at 1 uM, repeat screen; L. major promastigote growth, resazurin fluorescence, 48 h; inhibition, % at 1 µM; shares compounds with Lmaj promast; AID 1258; 13% of 1,100 active;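 active means inhibition above about 50% in both repeat tests, limit read from the data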
Numbers without * were called inactive; / = no result given. Sampled rows, rich in hits. Any-hit rate of the full collection: about 9.4%.

SMILES	Beta apoptosis	CSC inhib	SKKanGAS inh	T cruzi repl	Mdm2 MdmX PPI	Lmaj promast	Lmaj promast 1uM
Cc1nc(-c2cn[nH]c2)c2cc(C)oc2n1	-6	11	2	-1	22	62*	-8
CCC(C)Nc1nc2c(c(=O)n(C)c(=O)n2C)n1Cc1ccc(Cl)cc1 (stereo not given)	3	2	-5	6	-7	/	/
Cc1ccc(CNC(=O)c2cccc(OCc3c(C)noc3C)c2)cc1	3	-10	-5	9	12	80*	34
O=C(CCC(=O)N/N=C/c1cc(Cl)cc(Cl)c1O)NCc1ccccc1	-2	3	6	-17	33	-12	/
CCN(CC(=O)NCc1ccc(Cl)cc1)C(=O)CSc1ccc(Br)cc1	4	7	-2	4	23	/	/
CC1=NN(c2ccc(C)cc2)C(=O)/C1=C\c1ccc(Br)s1	-7	-9	-19	11	-25	99*	20
c1cc2c3c(cccc3c1)C(N1CCCCCC1)=N2	3	36	2	9	22	32	/
C=CCSC(=S)NC1CCS(=O)(=O)C1 (stereo not given)	-5	22	1	1	-4	93*	6
Cc1ccc(NC(=S)NCCN2CCOCC2)cc1F	-3	-6	-1	-13	16	-4	/
O=C(CC1CCCCC1)N1CCC(c2nc(-c3ccc(S(=O)(=O)N4CCCC4)cc3)no2)CC1	19	42	11	-8	31	66*	2
COc1ccc(C2c3ccc(O)cc3Oc3ncn(Cc4ccco4)c(=N)c32)cc1OC (stereo not given)	0	26	-2	10	16	/	/
CC(=O)NC1=NN(C(C)=O)C(C)(c2ccc3ccccc3c2)S1 (stereo not given)	-4	-9	-1	11	21	60*	0
C=CCc1ccccc1OCC(O)CN1CCOCC1 (stereo not given)	/	-4	2	-6	4	/	/
COc1cc(CN2CCCC(C)C2)ccc1OCc1ccccc1 (stereo not given)	2	5	-5	35	-20	/	/
Cc1nn(-c2ccccc2)c(N)c1C(O)(C(F)(F)F)C(F)(F)F	9	-12	8	-6	-27	98*	-1
Cc1ccc2c(c1)-c1cc(C)nn1C(c1ccc3c(c1)OCO3)N2 (stereo not given)	4	36	1	-2	-26	98*	95*
CSc1c2c(nc3ncnn13)CCC2	-3	-7	1	6	13	51*	-15
CCn1c(=O)c(C(=O)NCc2ccc(OC)c(OC)c2)c(O)c2ccccc21	5	5	-7	-13	11	84*	-14
O=C(Nc1ccc(Cl)cn1)c1ccc([N+](=O)[O-])o1	/	/	0	11	/	100*	80*
O=C(NC1CCCCC1)N1CCCCCCC1	-1	4	-4	-4	17	-2	/
Cc1[nH]c2ccccc2c1/C=C/c1cc[n+](C)cc1	/	/	3	50	/	65*	-11
C[N+]1(C2CCC3CCCC2C3O)CCCC1 (stereo not given)	1	-10	-2	-18	15	65*	-12
C=CCOc1ccc2ccccc2c1/C=N/O	-4	-3	-4	-13	32	51*	1
COCC(=O)N/N=C/c1ccc(Sc2nc3ccccc3s2)o1	-2	22	-6	-9	-13	81*	-8
CSc1ccc(C(=O)C2CCCN(C(=O)c3nonc3C)C2)cc1 (stereo not given)	-7	-9	6	0	-19	/	/
CCOC(=O)C1C(C(=O)OCC)C1(c1ccccc1)c1ccccc1 (stereo not given)	0	1	7	-6	-14	89*	-2
